Results on three compounds are retold here after ChEMBL document CHEMBL1137646, “Intracellular metabolism and persistence of the anti-human immunodeficiency virus activity of 2',3'-didehydro-3'-deoxy-4'-ethynylthymidine, a novel thymidine analog” (Antimicrob Agents Chemother, 2007).

The source made the active and inactive calls. The rule behind the calls is not given here.

The subject of series [1] is CCRF-CEM. Kind of series: Drug metabolism in human CEM cells assessed as radioactive stavudine diphosphate accumulation at 2 uM after 12 hrs assessed per 10^6 cells. Type of series: ADME, cell-based. The essentials: (§1)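 CEM cells (2 x 10^7/ml) in RPMI 1640 with 10% dialyzed FBS were incubated at 37°C with 2 µM [3H]analog (75 mCi/mmol) and harvested at 2, 4, 8, 12, 16 and 24 h. Cells were washed in ice-cold PBS with 20 µM dipyridamole and extracted with 15% TCA. Neutralized extracts were separated on a Partisil SAX column with an H2O to 300 mM potassium phosphate gradient and radiometric detection, reported as pmol/10^6 cells, mean ± SD of three experiments.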

Series [2] has as its system CCRF-CEM. Kind of series: Drug metabolism in human CEM cells assessed as radioactive 2', 3'-didehydro-3'-deoxy-4'-ethynylthymidine monophosphate accumulation at 2 uM assessed per 10^6 cells. It is filed as ADME, cell-based. As to conditions: TDE = time-dependent effect. The essentials: as §1
Series [3] has as its system CCRF-CEM. Put plainly: Stability in human CEM cells assessed as intracellular radioactive phosphorylated metabolite accumulation at 2 uM incubated for 24 hrs measured after 8 hrs of compound removal assessed per 10^6 cells. Type of series: ADME, cell-based. Summed up:
(§2)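 CEM cells were loaded with 2 µM [3H]analog (75 mCi/mmol) for 24 h, washed, and resuspended in drug-free medium. Intracellular metabolites were then measured by SAX-HPLC with radiometric detection at 0, 2, 4, 8, 12 and 24 h after removal. Values are pmol/10^6 cells, mean ± SD of three experiments.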

Series [4] deals with Human immunodeficiency virus 1. Put plainly: Antiviral activity against 0.1 MOI HIV1 3B infected in human TZM-b1 cells assessed as inhibition of viral replication after 24 hrs by luciferase assay. Type of series: functional, organism-based. Summed up: (§3)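 TZM-bl cells in phenol red-free RPMI 1640 were infected with HIV-1 IIIB (MOI 0.1) at the time of adding drug at various concentrations, and drug and virus stayed together for 24 h. Lysate luciferase was measured with uninfected background subtracted, in quintuple wells. Inhibition was the mean signal relative to drug-free infected cells.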

Series [5] has as its system Human immunodeficiency virus 1. Put plainly: Antiviral activity against 0.1 MOI HIV1 3B in 24 hrs pretreated human TZM-b1 cells infected 24 hrs post drug removal assessed as inhibition of viral replication at 1 to 6 uM measured 24 hrs postinfection by luciferase assay. It is filed as functional, organism-based. Summed up: (§4)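 TZM-bl cells were plated in phenol red-free RPMI 1640, allowed to adhere 15–18 h at 37°C, then exposed to a range of drug concentrations for 24 h. Medium was changed to remove extracellular drug, and cells were infected with HIV-1 IIIB (MOI 0.1) at 0, 24 or 48 h after removal. Luciferase was read 24 h post-infection with uninfected-cell background subtracted, in quintuple wells, and expressed relative to no-drug wells.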

Series [6] has as its system CCRF-CEM. Put plainly: Drug metabolism in human CEM cells assessed as radioactive 2', 3'-didehydro-3'-deoxy-4'-ethynylthymidine triphosphate accumulation at 2 uM assessed per 10^6 cells. Type of series: ADME, cell-based. Conditions: TDE = time-dependent effect. The essentials:
as §1

Series [7] concerns CCRF-CEM. Kind of series: Drug metabolism in human CEM cells assessed as radioactive stavudine triphosphate accumulation at 2 uM after 12 hrs assessed per 10^6 cells. Type of series: ADME, cell-based. Summed up:
as §1

The test system of series [8] is CCRF-CEM. Kind of series: Drug metabolism in human CEM cells assessed as radioactive stavudine triphosphate accumulation at 2 uM assessed per 10^6 cells. Type of series: ADME, cell-based. As to conditions: TDE = time-dependent effect. Summed up: as §1
In series [9] the test system is CCRF-CEM. Put plainly: Drug metabolism in human CEM cells assessed as radioactive zidovudine diphosphate accumulation at 2 uM assessed per 10^6 cells. It is filed as ADME, cell-based. As to conditions: TDE = time-dependent effect. The essentials:
as §1

Series [10] relates to CCRF-CEM. Put plainly: Drug metabolism in human CEM cells assessed as radioactive stavudine monophosphate accumulation at 2 uM after 12 hrs assessed per 10^6 cells. Type of series: ADME, cell-based. Summed up: as §1
Series [11] deals with Human immunodeficiency virus 1. Put plainly: Antiviral activity against 0.1 MOI HIV1 3B infected in human TZM-b1 cells assessed as inhibition of viral replication at 6 uM after 24 hrs by luciferase assay. As to conditions: Human immunodeficiency virus 1, 3B, TZM-b1, 24 h. Type of series: functional. Summed up: as §3
For series [12], the system named is Human immunodeficiency virus 1. Put plainly: Antiviral activity against 0.1 MOI HIV1 3B in 24 hrs pretreated human TZM-b1 cells infected 24 hrs post drug removal assessed as inhibition of viral replication at 1 to 6 uM measured 24 hrs postinfection by luciferase assay.
The test system of series [13] is CCRF-CEM. Kind of series: Drug metabolism in human CEM cells assessed as radioactive 2', 3'-didehydro-3'-deoxy-4'-ethynylthymidine diphosphate accumulation at 2 uM assessed per 10^6 cells. It is filed as ADME, cell-based. Conditions: TDE = time-dependent effect. Summed up: as §1
In series [14] the test system is CCRF-CEM. Kind of series: Stability in human CEM cells assessed as intracellular radioactive triphosphate metabolite accumulation at 2 uM incubated for 24 hrs measured after 24 hrs of compound removal assessed per 10^6 cells. Type of series: ADME, cell-based. Summed up: as §2
In series [15] the test system is Human immunodeficiency virus 1. Kind of series: Antiviral activity against 0.1 MOI HIV1 3B infected in human TZM-b1 cells assessed as inhibition of viral replication at 2 uM after 24 hrs by luciferase assay. Type of series: functional. Conditions: Human immunodeficiency virus 1, 3B, TZM-b1, 24 h. Summed up:
as §3

For series [16], the system named is CCRF-CEM. Kind of series: Drug metabolism in human CEM cells assessed as radioactive zidovudine triphosphate accumulation at 2 uM assessed per 10^6 cells. It is filed as ADME, cell-based. As to conditions: TDE = time-dependent effect. The essentials:
as §1

In series [17] the test system is CCRF-CEM. Kind of series: Drug metabolism in human CEM cells assessed as radioactive zidovudine monophosphate accumulation at 2 uM assessed per 10^6 cells. Type of series: ADME, cell-based. Conditions: TDE = time-dependent effect. Summed up: as §1
Series [18] has as its system CCRF-CEM. Kind of series: Drug metabolism in human CEM cells assessed as radioactive stavudine diphosphate accumulation at 2 uM assessed per 10^6 cells. As to conditions: TDE = time-dependent effect. Type of series: ADME, cell-based. The essentials: as §1
Series [19] has as its system CCRF-CEM. Put plainly: Drug metabolism in human CEM cells assessed as radioactive stavudine monophosphate accumulation at 2 uM assessed per 10^6 cells. It is filed as ADME, cell-based. As to conditions: TDE = time-dependent effect. Summed up:
as §1

Series [20] deals with Human immunodeficiency virus 1. Put plainly: Antiviral activity against 0.1 MOI HIV1 3B infected in human TZM-b1 cells assessed as inhibition of viral replication at 0.18 uM after 24 hrs by luciferase assay. It is filed as functional. As to conditions: Human immunodeficiency virus 1, 3B, TZM-b1, 24 h. Summed up: (§5)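 TZM-bl cells were plated at 0.5 x 10^4 per well in phenol red-free RPMI 1640 and allowed to adhere 15-18 h at 37°C. After a medium change, drug was added with quintuple wells per concentration, and cells were infected at the same time with HIV-1 IIIB at MOI 0.1. After 24 h, cells were lysed and luciferase was read minus the uninfected background. Values are percentage of mean luminescence in drug-free wells.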

The test system of series [21] is Human immunodeficiency virus 1. Put plainly: Antiviral activity against 0.1 MOI HIV1 3B in 24 hrs pretreated human TZM-b1 cells infected 48 hrs post drug removal assessed as inhibition of viral replication at 0.04 to 0.22 uM measured 24 hrs postinfection by luciferase assay. It is filed as functional, organism-based. The essentials: as §4
For series [22], the system named is CCRF-CEM. Put plainly: Drug metabolism in human CEM cells assessed as radioactive 2', 3'-didehydro-3'-deoxy-4'-ethynylthymidine monophosphate accumulation at 2 uM after 12 hrs assessed per 10^6 cells. Type of series: ADME, cell-based. Summed up:
as §1

Series [23] deals with Human immunodeficiency virus 1. Kind of series: Antiviral activity against 0.1 MOI HIV1 3B infected in human TZM-b1 cells assessed as inhibition of viral replication at 0.22 uM after 24 hrs by luciferase assay. It is filed as functional. As to conditions: Human immunodeficiency virus 1, 3B, TZM-b1, 24 h. Summed up: as §5
The test system of series [24] is Human immunodeficiency virus 1. Kind of series: Antiviral activity against 0.1 MOI HIV1 3B in 24 hrs pretreated human TZM-b1 cells infected 24 hrs post drug removal assessed as inhibition of viral replication at 0.04 to 0.22 uM measured 24 hrs postinfection by luciferase assay. It is filed as functional, organism-based. The essentials: as §4
Series [25] has as its system CCRF-CEM. Kind of series: Drug metabolism in human CEM cells assessed as radioactive zidovudine diphosphate accumulation at 2 uM after 2 hrs assessed per 10^6 cells. It is filed as ADME, cell-based. Summed up: as §1
Series [26] deals with CCRF-CEM. Kind of series: Drug metabolism in human CEM cells assessed as radioactive zidovudine triphosphate accumulation at 2 uM after 2 hrs assessed per 10^6 cells. It is filed as ADME, cell-based. Summed up: as §1
In series [27] the test system is CCRF-CEM. Kind of series: Drug metabolism in human CEM cells assessed as radioactive 2', 3'-didehydro-3'-deoxy-4'-ethynylthymidine diphosphate accumulation at 2 uM after 12 hrs assessed per 10^6 cells. Type of series: ADME, cell-based. The essentials:
as §1

Series [28] concerns Human immunodeficiency virus 1. Put plainly: Antiviral activity against 0.1 MOI HIV1 3B infected in human TZM-b1 cells assessed as inhibition of viral replication at 0.13 uM after 24 hrs by luciferase assay. Type of series: functional. Conditions: Human immunodeficiency virus 1, 3B, TZM-b1, 24 h. The essentials:
as §5

Series [29] deals with CCRF-CEM. Put plainly: Drug metabolism in human CEM cells assessed as radioactive zidovudine monophosphate accumulation at 2 uM after 2 hrs assessed per 10^6 cells. Type of series: ADME, cell-based. The essentials: as §1
Series [30] has as its system CCRF-CEM. Kind of series: Drug metabolism in human CEM cells assessed as radioactive 2', 3'-didehydro-3'-deoxy-4'-ethynylthymidine triphosphate accumulation at 2 uM after 12 hrs assessed per 10^6 cells. It is filed as ADME, cell-based. Summed up: as §1
Series [31] has as its system Human immunodeficiency virus 1. Kind of series: Antiviral activity against 0.1 MOI HIV1 3B infected in human TZM-b1 cells assessed as inhibition of viral replication at 0.02 uM after 24 hrs by luciferase assay. It is filed as functional. Conditions: Human immunodeficiency virus 1, 3B, TZM-b1, 24 h. Summed up: as §5
Series [32] has as its target Human immunodeficiency virus type 1 reverse transcriptase (Human immunodeficiency virus 1) (UniProt Q72547). Kind of series: Ratio of Ki to Km for HIV1 reverse transcriptase.

Consider `Cc1cn([C@H]2C=C[C@@H](CO)O2)c(=O)[nH]c1=O` [STAVUDINE], for which the Activity in [1] is reported as 1.2 pmol; in [2], “tde”; in series [6], “tde”; in series [7] it was 1.2 pmol; in [8], “tde”; in series [9] it was “tde”. Besides, the Activity is listed as 1.2 pmol in series [10]; “tde” in series [13]; “tde” in series [16]; “tde” in [17]; “tde” in [18]; “tde” in series [19]. The Stability was 0.2 pmol in series [3] and “Unstable” in series [14]. Further, the inhibition result in [4] is “Dose-dependent effect”. Also, the inhibition result in [5] and in [12] was “inactive” each time. The inhibition at 6 µM in series [11] worked out at 50%. For the same compound, the inhibition at 2 µM in series [15] was 50%.
For the compound `Cc1cn([C@H]2C[C@H](N=[N+]=[N-])[C@@H](CO)O2)c(=O)[nH]c1=O` [ZIDOVUDINE], the Activity result is “tde” in series [2]; “tde” in [6]; “tde” in series [8]; “tde” in series [9]; 18 pmol in series [22]; 90 pmol in series [25]. Also, the Activity in series [26] is given as 90 pmol; in series [27], 18 pmol; in series [29], 90 pmol; in [13], “tde”; in series [30] it was 18 pmol; in [16], “tde”. Moreover, the Activity result in [17], in [18] and in series [19] was “tde” throughout. Besides, the Stability is 2.33 pmol in series [3] and 0.14 pmol in series [14]. Also, in series [4], the inhibition result was “Dose-dependent effect”. Also, the inhibition at 0.18 µM in [20] stood at 50%. The inhibition result in [21] and in series [24] was “inactive” in each case. Moreover, the inhibition at 0.22 µM in [23] was 50%. Moreover, the inhibition at 0.13 µM in series [28] came out at 50%. Moreover, the inhibition at 0.02 µM in series [31] was 50%.
As for `Cc1cn([C@H]2C=C[C@@H](COP(=O)(O)OP(=O)(O)OP(=O)(O)O)O2)c(=O)[nH]c1=O`, the Ki/Km in series [32] worked out at 1.1.

In general, inhibition refers to the drop in the measured response relative to a control, in per cent.
